Assay results published in ChEMBL document CHEMBL4368906 (J Med Chem, 2019).
Bridge positions count the residues as written; N and C are the ends. Square brackets hold non-standard residues; d marks the D form. Peptide text beside a SMILES is read from it. NMeW = CN[C@@H](Cc1c[nH]c2ccccc12)C(=O)O; NMeY = CN[C@@H](Cc1ccc(O)cc1)C(=O)O; NMeF = CN[C@@H](Cc1ccccc1)C(=O)O; NMeK = CN[C@@H](CCCCN)C(=O)O; NMeC = CN[C@@H](CS)C(=O)O

How the values were obtained:
Urotensin-2 receptor [1] = target: T1, Urotensin-2 receptor (Homo sapiens, UniProt Q9UKP6); test: Displacement of [125I]-URP or human [125I[-urotensin-2 from human urotensin 2 receptor expressed in HEK293 or CHOK1 cells after 2 hrs by gamma-counting assay; format: cell-based
T1 sequence (Q9UKP6 whole entry): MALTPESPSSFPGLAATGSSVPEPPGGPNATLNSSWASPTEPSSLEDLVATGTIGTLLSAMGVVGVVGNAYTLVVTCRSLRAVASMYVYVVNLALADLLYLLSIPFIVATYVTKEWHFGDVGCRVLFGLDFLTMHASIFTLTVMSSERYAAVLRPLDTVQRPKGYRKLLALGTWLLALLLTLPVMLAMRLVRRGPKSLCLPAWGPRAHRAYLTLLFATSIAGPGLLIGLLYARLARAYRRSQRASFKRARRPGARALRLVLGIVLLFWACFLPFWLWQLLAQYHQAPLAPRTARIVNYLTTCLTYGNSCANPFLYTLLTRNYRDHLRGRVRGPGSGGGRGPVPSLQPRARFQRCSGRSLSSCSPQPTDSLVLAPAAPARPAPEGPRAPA

Urotensin-2 receptor [2] = target: T2, Urotensin-2 receptor (Rattus norvegicus, UniProt P49684); test: Agonist activity at urotensin 2 receptor in Sprague-Dawley rat thoracic aortic ring assessed as induction of contraction relative to KCl-induced contraction
T2 sequence (P49684 whole entry): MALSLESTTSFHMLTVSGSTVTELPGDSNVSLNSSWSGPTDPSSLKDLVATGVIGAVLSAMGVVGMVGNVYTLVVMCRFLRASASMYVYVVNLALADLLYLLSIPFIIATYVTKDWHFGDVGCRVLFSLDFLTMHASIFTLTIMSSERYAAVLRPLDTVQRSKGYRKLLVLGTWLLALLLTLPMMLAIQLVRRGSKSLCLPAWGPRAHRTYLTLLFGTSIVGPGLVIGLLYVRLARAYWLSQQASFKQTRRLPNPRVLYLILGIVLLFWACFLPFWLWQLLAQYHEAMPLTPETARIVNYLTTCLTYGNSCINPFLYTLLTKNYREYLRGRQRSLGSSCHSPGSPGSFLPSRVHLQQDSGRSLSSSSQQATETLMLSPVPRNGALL
Procedure, shortened: (§1)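 Male Sprague-Dawley rats, 250-300 g. Aortic rings were held in a 5-mL organ bath of oxygenated Krebs-Henseleit buffer. Each vessel was first challenged with KCl, 40 mM final in the bath. Peptides were added cumulatively from 10−11 to 10−5 M. Each contraction was taken as a percentage of the KCl response, divided by the response to hU-II (10−7 M).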

[3] = target: T3, Urotensin-2 receptor (Rattus norvegicus) (UniProt P49684); test: Agonist activity at urotensin 2 receptor in Sprague-Dawley rat thoracic aortic ring assessed as induction of contraction relative to urotensin-2; procedure, shortened: as §1
T3 sequence (whole entry): T2 sequence (P49684 whole entry)

Urotensin-2 receptor [4] = target: T1, Urotensin-2 receptor; test: Agonist activity at urotensin 2 receptor (unknown origin) expressed in HEK293 cells co-expressing Gq-polycistronic BRET biosensor assessed as induction of Gq activation measured for 5 mins by luminescence detection based BRET assay; format: cell-based
[5] = target: T3, Urotensin-2 receptor (Rattus norvegicus); test: Agonist activity at urotensin 2 receptor in Sprague-Dawley rat thoracic aortic ring assessed as induction of contraction at 10 uM relative to KCl-induced contraction; procedure, shortened: as §1

Compound | Ki (Urotensin-2 receptor [1]) [nM] | EC50 (Urotensin-2 receptor [2]) [nM] | Emax [3] [%] | EC50 (Urotensin-2 receptor [4]) [nM] | Activity [5] [%]
CC(C)[C@H](NC(=O)[C@@H]1CSSC[C@H](NC(=O)[C@@H](N)CC(=O)O)C(=O)N[C@@H](Cc2ccccc2)C(=O)N(C)[C@@H](Cc2c[nH]c3ccccc23)C(=O)N[C@@H](CCCCN)C(=O)N[C@@H](Cc2ccc(O)cc2)C(=O)N1)C(=O)O (H-DCF[NMeW]KYCV-OH; disulfide 2-7) | 1.74 | 3.39 | 105 | 3.63 | –
CC(C)[C@H](NC(=O)[C@@H]1CSSC[C@H](NC(=O)[C@H](CC(=O)O)NC(=O)[C@@H]2CCCN2C(=O)[C@@H](NC(=O)[C@@H](N)CCC(=O)O)[C@@H](C)O)C(=O)N[C@@H](Cc2ccccc2)C(=O)N(C)[C@@H](Cc2c[nH]c3ccccc23)C(=O)N[C@@H](CCCCN)C(=O)N[C@@H](Cc2ccc(O)cc2)C(=O)N1)C(=O)O | 20.4 | 5.75 | 97 | 5.62 | –
CC(C)[C@H](NC(=O)[C@@H]1CSSC[C@H](NC(=O)[C@H](C)N)C(=O)N[C@@H](Cc2ccccc2)C(=O)N[C@@H](Cc2c[nH]c3ccccc23)C(=O)N[C@@H](CCCCN)C(=O)N(C)[C@@H](Cc2ccc(O)cc2)C(=O)N1)C(=O)O | 5370 | – | – | – | 16
CC(C)[C@H](NC(=O)[C@@H]1CSSC[C@H](NC(=O)[C@H](C)N)C(=O)N[C@@H](Cc2ccccc2)C(=O)N[C@@H](Cc2c[nH]c3ccccc23)C(=O)N[C@@H](CCCCN)C(=O)N[C@@H](Cc2ccc(O)cc2)C(=O)N1)C(=O)O | 6.31 | 7.76 | 116 | 2.69 | –
CC(C)[C@H](NC(=O)[C@@H]1CSSC[C@H](NC(=O)[C@@H](N)CC(=O)O)C(=O)N[C@@H](Cc2ccccc2)C(=O)N[C@@H](Cc2c[nH]c3ccccc23)C(=O)N[C@@H](CCCCN)C(=O)N[C@@H](Cc2ccc(O)cc2)C(=O)N1)C(=O)O (H-DCFWKYCV-OH; disulfide 2-7) | 4.57 | 5.25 | – | 1.86 | –
CC(C)[C@H](NC(=O)[C@@H]1CSSC[C@H](NC(=O)[C@H](CC(=O)O)NC(=O)[C@@H]2CCCN2C(=O)[C@@H](NC(=O)[C@@H](N)CCC(=O)O)[C@@H](C)O)C(=O)N(C)[C@@H](Cc2ccccc2)C(=O)N[C@@H](Cc2c[nH]c3ccccc23)C(=O)N[C@@H](CCCCN)C(=O)N[C@@H](Cc2ccc(O)cc2)C(=O)N1)C(=O)O | 813 | 200 | 96 | 22.4 | –
CC(C)[C@H](NC(=O)[C@@H]1CSSC[C@H](NC(=O)[C@H](CC(=O)O)NC(=O)[C@@H]2CCCN2C(=O)[C@@H](NC(=O)[C@@H](N)CCC(=O)O)[C@@H](C)O)C(=O)N[C@@H](Cc2ccccc2)C(=O)N[C@@H](Cc2c[nH]c3ccccc23)C(=O)N[C@@H](CCCCN)C(=O)N(C)[C@@H](Cc2ccc(O)cc2)C(=O)N1)C(=O)O | 2140 | – | – | – | 71
CC(C)[C@H](NC(=O)[C@@H]1CSSC[C@H](NC(=O)[C@H](CC(=O)O)NC(=O)[C@@H]2CCCN2C(=O)[C@@H](NC(=O)[C@@H](N)CCC(=O)O)[C@@H](C)O)C(=O)N[C@@H](Cc2ccccc2)C(=O)N[C@@H](Cc2c[nH]c3ccccc23)C(=O)N[C@@H](CCCCN)C(=O)N[C@@H](Cc2ccc(O)cc2)C(=O)N1C)C(=O)O | 22.9 | 24.5 | 105 | 2.69 | –
CC(C)[C@H](NC(=O)[C@@H]1CSSC[C@H](NC(=O)[C@H](C)N)C(=O)N[C@@H](Cc2ccccc2)C(=O)N[C@@H](Cc2c[nH]c3ccccc23)C(=O)N[C@@H](CCCCN)C(=O)N[C@@H](Cc2ccc(O)cc2)C(=O)N1C)C(=O)O | 3.55 | 9.55 | 44 | 5.25 | –
CC(C)[C@H](NC(=O)[C@@H]1CSSC[C@H](NC(=O)[C@H](CC(=O)O)NC(=O)[C@@H]2CCCN2C(=O)[C@@H](NC(=O)[C@@H](N)CCC(=O)O)[C@@H](C)O)C(=O)N[C@@H](Cc2ccccc2)C(=O)N[C@@H](Cc2c[nH]c3ccccc23)C(=O)N(C)[C@@H](CCCCN)C(=O)N[C@@H](Cc2ccc(O)cc2)C(=O)N1)C(=O)O | 2090 | – | – | – | 72
CC(C)[C@H](NC(=O)[C@@H]1CSSC[C@H](NC(=O)[C@H](C)N)C(=O)N(C)[C@@H](Cc2ccccc2)C(=O)N[C@@H](Cc2c[nH]c3ccccc23)C(=O)N[C@@H](CCCCN)C(=O)N[C@@H](Cc2ccc(O)cc2)C(=O)N1)C(=O)O | 245 | – | – | 105 | 51
CC(C)[C@H](NC(=O)[C@@H]1CSSC[C@H](NC(=O)[C@@H](N)CC(=O)O)C(=O)N[C@@H](Cc2ccccc2)C(=O)N[C@@H](Cc2c[nH]c3ccccc23)C(=O)N(C)[C@@H](CCCCN)C(=O)N[C@@H](Cc2ccc(O)cc2)C(=O)N1)C(=O)O (H-DCFW[NMeK]YCV-OH; disulfide 2-7) | > 10000 | – | – | – | 42
CC(C)[C@H](NC(=O)[C@@H]1CSSC[C@H](N(C)C(=O)[C@H](CC(=O)O)NC(=O)[C@@H]2CCCN2C(=O)[C@@H](NC(=O)[C@@H](N)CCC(=O)O)[C@@H](C)O)C(=O)N[C@@H](Cc2ccccc2)C(=O)N[C@@H](Cc2c[nH]c3ccccc23)C(=O)N[C@@H](CCCCN)C(=O)N[C@@H](Cc2ccc(O)cc2)C(=O)N1)C(=O)O | 49 | 9.77 | 112 | – | –
CC(C)[C@H](NC(=O)[C@@H]1CSSC[C@H](N(C)C(=O)[C@H](C)N)C(=O)N[C@@H](Cc2ccccc2)C(=O)N[C@@H](Cc2c[nH]c3ccccc23)C(=O)N[C@@H](CCCCN)C(=O)N[C@@H](Cc2ccc(O)cc2)C(=O)N1)C(=O)O | 1.74 | 4.9 | 110 | – | –
CC(C)[C@H](NC(=O)[C@@H]1CSSC[C@H](NC(=O)[C@H](C)N)C(=O)N[C@@H](Cc2ccccc2)C(=O)N(C)[C@@H](Cc2c[nH]c3ccccc23)C(=O)N[C@@H](CCCCN)C(=O)N[C@@H](Cc2ccc(O)cc2)C(=O)N1)C(=O)O | 2.19 | 83.2 | 35 | 13.8 | –
CC(C)[C@H](NC(=O)[C@@H]1CSSC[C@H](NC(=O)[C@H](C)N)C(=O)N[C@@H](Cc2ccccc2)C(=O)N[C@@H](Cc2c[nH]c3ccccc23)C(=O)N(C)[C@@H](CCCCN)C(=O)N[C@@H](Cc2ccc(O)cc2)C(=O)N1)C(=O)O | 1510 | – | – | – | 22
CC(C)[C@H](NC(=O)[C@@H]1CSSC[C@H](N(C)C(=O)[C@@H](N)CC(=O)O)C(=O)N[C@@H](Cc2ccccc2)C(=O)N[C@@H](Cc2c[nH]c3ccccc23)C(=O)N[C@@H](CCCCN)C(=O)N[C@@H](Cc2ccc(O)cc2)C(=O)N1)C(=O)O (H-D[NMeC]FWKYCV-OH; disulfide 2-7) | 2.95 | 4.47 | 101 | – | –
CC(C)[C@H](NC(=O)[C@@H]1CSSC[C@H](NC(=O)[C@@H](N)CC(=O)O)C(=O)N[C@@H](Cc2ccccc2)C(=O)N[C@@H](Cc2c[nH]c3ccccc23)C(=O)N[C@@H](CCCCN)C(=O)N[C@@H](Cc2ccc(O)cc2)C(=O)N1C)C(=O)O (H-DCFWKY[NMeC]V-OH; disulfide 2-7) | 3.55 | 5.25 | 95 | 4.68 | –
CC(C)[C@H](NC(=O)[C@@H]1CSSC[C@H](NC(=O)[C@H](CC(=O)O)NC(=O)[C@@H]2CCCN2C(=O)[C@@H](NC(=O)[C@@H](N)CCC(=O)O)[C@@H](C)O)C(=O)N[C@@H](Cc2ccccc2)C(=O)N[C@@H](Cc2c[nH]c3ccccc23)C(=O)N[C@@H](CCCCN)C(=O)N[C@@H](Cc2ccc(O)cc2)C(=O)N1)C(=O)O [UROTENSIN-II] | – | 3.02 | – | – | –
CC(C)[C@H](NC(=O)[C@@H]1CSSC[C@H](NC(=O)[C@@H](N)CC(=O)O)C(=O)N[C@@H](Cc2ccccc2)C(=O)N[C@@H](Cc2c[nH]c3ccccc23)C(=O)N[C@@H](CCCCN)C(=O)N(C)[C@@H](Cc2ccc(O)cc2)C(=O)N1)C(=O)O (H-DCFWK[NMeY]CV-OH; disulfide 2-7) | > 10000 | – | – | – | 44
CC(C)[C@H](NC(=O)[C@@H]1CSSC[C@H](NC(=O)[C@@H](N)CC(=O)O)C(=O)N(C)[C@@H](Cc2ccccc2)C(=O)N[C@@H](Cc2c[nH]c3ccccc23)C(=O)N[C@@H](CCCCN)C(=O)N[C@@H](Cc2ccc(O)cc2)C(=O)N1)C(=O)O (H-DC[NMeF]WKYCV-OH; disulfide 2-7) | 229 | 537 | 98 | 18.6 | –
